How the values were obtained:
[1] = system: 9L glioma cells; test: In vitro cell uptake studies in 9L cells; type: cell-based; details: time course up to 2 h
Outline: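 9L gliosarcoma cells were grown in DMEM with 10% FBS and 1% penicillin/streptomycin at 37 °C, 5% CO2. They were seeded at 2.0 × 10^5 cells/well 24 h ahead and rinsed with warm PBS containing Ca2+/Mg2+. Radiotracer in PBS (~500,000 cpm/mL/well) was applied for 5, 30, 60 or 120 min at 37 °C. Cells were washed in ice-cold Ca/Mg-free PBS, lysed in 1 M NaOH and gamma-counted. Uptake is %ID/100 μg Lowry protein, in triplicate.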

[2] = system: 9L tumor; test: Small animal imaging with a microPET in 9L tumor bearing rats; type: in vivo, F344 rats; details: after intravenous injection, dynamic PET scan
Outline: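 Rats bearing 9L xenografts were anaesthetised with 1–2% isoflurane and given 30–37 MBq (0.8–1 mCi) of radiotracer via the lateral tail vein. Dynamic small-animal PET acquisition started at injection and ran 2 h (5 min frames, 0.5 mm3 voxels), with a heating pad for body temperature. Region-of-interest analysis gave tissue time-activity curves.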

[3] = system: 9L glioma cells; test: Uptake mechanism; type: cell-based; details: 30 min incubation
Outline: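 The plating, washing, lysis and counting of 9L cells were as in the uptake assay. The radiotracer in PBS was co-incubated with MeAIB, L-Ala, L-Ser, BCH, D-Met or NEM at 0.5, 1 or 5 mM. For sodium dependence, PBS was replaced by Na+-free buffer (143 mM choline chloride, 2.68 mM KCl, 1.47 mM KH2PO4). Incubation was 30 min at 37 °C. Values are normalised to uninhibited uptake in PBS, n = 3.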

[4] = system: 9L xenograft; test: In vivo biodistribution in Fisher rats with 9L glioma tumors; details: for Tumor uptake: 9L tumor, n = 5; for Tumor uptake / Blood uptake / Bone uptake / Brain uptake / Heart uptake / Kidney uptake / Liver uptake / Lung uptake / Muscle uptake / Pancreas uptake / Skin uptake / Spleen uptake: mean ± SD; for Blood uptake / Bone uptake / Brain uptake / Heart uptake / Kidney uptake / Liver uptake / Lung uptake / Muscle uptake / Pancreas uptake / Skin uptake / Spleen uptake: six rats
[5] = system: LAT2; details: cited from earlier work
[6] = 30 min after single intravenous injection
[7] = 60 min after single intravenous injection

## N[C@@H](Cc1ccc(CC[18F])cc1)C(=O)O [FEP, p-(2-[^18F]fluoroethyl)-L-phenylalanine]
[1]
  Maximum uptake relative to FET: about 1.4 fold
[2]
  Time for radioactivity in heart and muscle to reach a plateau: 20 min
[3]; 5 mM BCH (system L inhibitor), normalized to uptake in PBS
  Inhibition of uptake by BCH: more than 98%
[3]; D-Met (LAT1 specific inhibitor)
  Inhibition of uptake by D-Met: very similar effect as BCH
[3]; MeAIB (system A inhibitor) 0.5 to 5 mM
  Inhibition of uptake by MeAIB: no inhibition
[3]; Na+ replaced with choline vs PBS
  Sodium dependence of uptake: sodium independent
[4]; [6]
  Tumor uptake: 0.82 ± 0.06 % ID/g
  Blood uptake: 0.73 ± 0.08 % ID/g
  Bone uptake: 0.41 ± 0.03 % ID/g
  Brain uptake: 0.53 ± 0.03 % ID/g
  Heart uptake: 0.70 ± 0.07 % ID/g
  Kidney uptake: 0.72 ± 0.05 % ID/g
  Liver uptake: 0.71 ± 0.07 % ID/g
  Lung uptake: 0.68 ± 0.08 % ID/g
  Muscle uptake: 0.58 ± 0.05 % ID/g
  Pancreas uptake: 2.66 ± 0.20 % ID/g
  Skin uptake: 0.57 ± 0.07 % ID/g
  Spleen uptake: 0.75 ± 0.06 % ID/g
[4]; [7]
  Tumor uptake: 0.90 ± 0.20 % ID/g
  Blood uptake: 0.65 ± 0.05 % ID/g
  Bone uptake: 0.41 ± 0.04 % ID/g
  Brain uptake: 0.52 ± 0.05 % ID/g
  Heart uptake: 0.63 ± 0.05 % ID/g
  Kidney uptake: 0.63 ± 0.05 % ID/g
  Liver uptake: 0.63 ± 0.05 % ID/g
  Lung uptake: 0.61 ± 0.05 % ID/g
  Muscle uptake: 0.62 ± 0.05 % ID/g
  Pancreas uptake: 2.45 ± 0.27 % ID/g
  Skin uptake: 0.60 ± 0.09 % ID/g
  Spleen uptake: 0.69 ± 0.05 % ID/g
[4]; 30 min after injection
  Tumor to blood ratio: 1.12
  Tumor/Brain ratio: 1.55
  Tumor/Muscle ratio: 1.41
[4]; 60 min after injection
  Tumor to blood ratio: 1.38
  Tumor/Brain ratio: 1.73
  Tumor/Muscle ratio (tumor to background): 1.45
[4]; bone uptake not significant at 30 and 60 min
  In vivo metabolic stability (from bone uptake): metabolically stable

## N[C@@H](Cc1ccc(OCC[18F])cc1)C(=O)O [FET, O-(2-[^18F]fluoroethyl)-L-tyrosine]
[5]
  Transport subtype selectivity: selectively transported via LAT2

— paper PMC3065024 (Nuclear medicine and biology, 2011)
